Source: ChEMBL document CHEMBL1157043, “An eco-friendly synthesis and antimicrobial activities of dihydro-2H-benzo- and naphtho-1,3-oxazine derivatives” (Eur J Med Chem, 2010)
≈ marks a conversion by molar mass, not a printed value.

What was measured:
Candida albicans = test: Antimicrobial activity against Candida albicans after 24 hrs; assay type: functional
Method in brief: (§1)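 Broth microdilution per NCCLS guidelines in MOPS-buffered RPMI 1640. Starting inoculum was 1-5 × 10^3 cfu/mL, and plates were incubated at 35 °C. MIC was read spectrophotometrically at 492 nm after 24–48 h for yeasts and 72–96 h for mycelial fungi.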

Cryptococcus neoformans = test: Antimicrobial activity against Cryptococcus neoformans after 24 hrs; assay type: functional; method in brief: as §1
Sporothrix schenckii = test: Antimicrobial activity against Sporothrix schenckii after 24 hrs; assay type: functional; method in brief: as §1
Candida parapsilosis = test: Antimicrobial activity against Candida parapsilosis ATCC 22019 after 24 hrs; assay type: functional; details: Lodderomyces parapsilosis, ATCC 22019, 24 h; method in brief: as §1
Klebsiella pneumoniae = test: Antimicrobial activity against Klebsiella pneumoniae after 24 hrs; assay type: functional
Method in brief: (§2)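 NCCLS microdilution in Mueller Hinton broth. Strains were grown 24 h on nutrient agar at 37 °C, suspended at about 1.0–2.0 × 10^7 cells/mL (McFarland-matched) in saline with 0.05% Tween 20, then diluted 100 µL into 10 mL medium. Compounds were taken from a 1 mg/mL DMSO stock as twofold dilutions, top final 50 µg/mL. Incubation was 35 °C in a moist, dark chamber, and MIC was read spectrophotometrically at 24 h.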

Escherichia coli = test: Antimicrobial activity against Escherichia coli after 24 hrs; assay type: functional; method in brief: as §2
Pseudomonas aeruginosa = test: Antimicrobial activity against Pseudomonas aeruginosa after 24 hrs; assay type: functional; method in brief: as §2
Staphylococcus aureus = test: Antimicrobial activity against Staphylococcus aureus after 24 hrs; assay type: functional; method in brief: as §2
Aspergillus fumigatus = test: Antimicrobial activity against Aspergillus fumigatus after 72 to 96 hrs
[1] = system: Trichophyton mentagrophytes; test: Antimicrobial activity against Trichophyton mentagrophytes after 72 to 96 hrs

Molecule	MIC (Candida albicans)	MIC (Cryptococcus neoformans)	MIC (Sporothrix schenckii)	MIC (Candida parapsilosis)	MIC (Klebsiella pneumoniae)	MIC (Escherichia coli)	MIC (Pseudomonas aeruginosa)	MIC (Staphylococcus aureus)	MIC (Aspergillus fumigatus)	MIC [1]
c1ccc(N2COc3ccc4ccccc4c3C2)cc1	50 µg/mL (≈ 191 µM)	> 50 µg/mL	25 µg/mL (≈ 95.7 µM)	> 50 µg/mL	> 50 µg/mL	50 µg/mL (≈ 191 µM)	50 µg/mL (≈ 191 µM)	> 50 µg/mL	> 50 µg/mL	> 50 µg/mL
c1ccc2c(c1)CN(C1CCCCC1)CO2	> 50 µg/mL	> 50 µg/mL	> 50 µg/mL	> 50 µg/mL	> 50 µg/mL	> 50 µg/mL	> 50 µg/mL	> 50 µg/mL	> 50 µg/mL	50 µg/mL (≈ 230 µM)
Cc1ccc(N2COc3ccc(C)cc3C2)cc1	50 µg/mL (≈ 209 µM)	50 µg/mL (≈ 209 µM)	12.5 µg/mL (≈ 52.2 µM)	50 µg/mL (≈ 209 µM)	50 µg/mL (≈ 209 µM)	25 µg/mL (≈ 104 µM)	> 50 µg/mL	25 µg/mL (≈ 104 µM)	50 µg/mL (≈ 209 µM)	12.5 µg/mL (≈ 52.2 µM)
c1ccc(CN2COc3ccc4ccccc4c3C2)cc1	> 50 µg/mL	> 50 µg/mL	50 µg/mL (≈ 182 µM)	> 50 µg/mL	> 50 µg/mL	> 50 µg/mL	> 50 µg/mL	> 50 µg/mL	> 50 µg/mL	50 µg/mL (≈ 182 µM)
Cc1ccc2c(c1)CN(CCN1COc3ccc(C)cc3C1)CO2	50 µg/mL (≈ 154 µM)	50 µg/mL (≈ 154 µM)	12.5 µg/mL (≈ 38.5 µM)	50 µg/mL (≈ 154 µM)	> 50 µg/mL	> 50 µg/mL	> 50 µg/mL	> 50 µg/mL	50 µg/mL (≈ 154 µM)	25 µg/mL (≈ 77.1 µM)
Clc1ccc(Cl)c(N2COc3ccc4ccccc4c3C2)c1	> 50 µg/mL	> 50 µg/mL	> 50 µg/mL	> 50 µg/mL	> 50 µg/mL	50 µg/mL (≈ 151 µM)	> 50 µg/mL	> 50 µg/mL	> 50 µg/mL	50 µg/mL (≈ 151 µM)
c1ccc2c(c1)CN(CCN1COc3ccccc3C1)CO2	> 50 µg/mL	50 µg/mL (≈ 169 µM)	25 µg/mL (≈ 84.4 µM)	> 50 µg/mL	> 50 µg/mL	> 50 µg/mL	> 50 µg/mL	> 50 µg/mL	50 µg/mL (≈ 169 µM)	25 µg/mL (≈ 84.4 µM)
OC(Cn1cncn1)(Cn1cncn1)c1ccc(F)cc1F [FLUCONAZOLE]	0.5 µg/mL (≈ 1.63 µM)	1 µg/mL (≈ 3.27 µM)	2 µg/mL (≈ 6.53 µM)	1 µg/mL (≈ 3.27 µM)					2 µg/mL (≈ 6.53 µM)	1 µg/mL (≈ 3.27 µM)
Cc1ccc(N2COc3ccc(Cl)cc3C2)cc1	25 µg/mL (≈ 96.3 µM)	50 µg/mL (≈ 193 µM)	6.25 µg/mL (≈ 24.1 µM)	25 µg/mL (≈ 96.3 µM)	25 µg/mL (≈ 96.3 µM)	6.25 µg/mL (≈ 24.1 µM)	> 50 µg/mL	12.5 µg/mL (≈ 48.1 µM)	25 µg/mL (≈ 96.3 µM)	12.5 µg/mL (≈ 48.1 µM)
c1ccc(N2COc3ccccc3C2)cc1	> 50 µg/mL	> 50 µg/mL	25 µg/mL (≈ 118 µM)	50 µg/mL (≈ 237 µM)	> 50 µg/mL	50 µg/mL (≈ 237 µM)	> 50 µg/mL	> 50 µg/mL	50 µg/mL (≈ 237 µM)	25 µg/mL (≈ 118 µM)
CC(=O)N1CCN(c2ccc(OCC3COC(Cn4ccnc4)(c4ccc(Cl)cc4Cl)O3)cc2)CC1 (stereo not given) [KETOCONAZOLE]	0.002 µg/mL (≈ 0.00376 µM)	0.001 µg/mL (≈ 0.00188 µM)	0.031 µg/mL (≈ 0.0583 µM)	0.031 µg/mL (≈ 0.0583 µM)					2 µg/mL (≈ 3.76 µM)	4 µg/mL (≈ 7.53 µM)
CCCCN1COc2ccccc2C1	> 50 µg/mL	> 50 µg/mL	50 µg/mL (≈ 261 µM)	> 50 µg/mL	> 50 µg/mL	50 µg/mL (≈ 261 µM)	> 50 µg/mL	> 50 µg/mL	> 50 µg/mL	50 µg/mL (≈ 261 µM)
Fc1ccc(N2COc3ccc4ccccc4c3C2)cc1	> 50 µg/mL	50 µg/mL (≈ 179 µM)	50 µg/mL (≈ 179 µM)	> 50 µg/mL	50 µg/mL (≈ 179 µM)	> 50 µg/mL	50 µg/mL (≈ 179 µM)	> 50 µg/mL	> 50 µg/mL	25 µg/mL (≈ 89.5 µM)
Cc1ccc2c(c1)CN(c1ccccc1Cl)CO2	50 µg/mL (≈ 193 µM)	25 µg/mL (≈ 96.3 µM)	12.5 µg/mL (≈ 48.1 µM)	50 µg/mL (≈ 193 µM)	> 50 µg/mL	50 µg/mL (≈ 193 µM)	50 µg/mL (≈ 193 µM)	> 50 µg/mL	50 µg/mL (≈ 193 µM)	12.5 µg/mL (≈ 48.1 µM)
CCCCN1COc2ccc3ccccc3c2C1	> 50 µg/mL	50 µg/mL (≈ 207 µM)	50 µg/mL (≈ 207 µM)	> 50 µg/mL	> 50 µg/mL	> 50 µg/mL	> 50 µg/mL	> 50 µg/mL	> 50 µg/mL	25 µg/mL (≈ 104 µM)
GENTAMICIN					0.78 µg/mL	0.78 µg/mL	0.78 µg/mL	0.39 µg/mL		
Clc1ccc(N2COc3ccc4ccccc4c3C2)c(Cl)c1	> 50 µg/mL	> 50 µg/mL	> 50 µg/mL	> 50 µg/mL	> 50 µg/mL	> 50 µg/mL	> 50 µg/mL	> 50 µg/mL	> 50 µg/mL	50 µg/mL (≈ 151 µM)
CC1(C)S[C@@H]2[C@H](NC(=O)[C@H](N)c3ccccc3)C(=O)N2[C@H]1C(=O)O [AMPICILLIN]					0.39 µg/mL (≈ 1.12 µM)	50 µg/mL (≈ 143 µM)	50 µg/mL (≈ 143 µM)	0.19 µg/mL (≈ 0.544 µM)		
Cc1cccc2c1OCN(c1ccccc1)C2	50 µg/mL (≈ 222 µM)	> 50 µg/mL	25 µg/mL (≈ 111 µM)	50 µg/mL (≈ 222 µM)	> 50 µg/mL	25 µg/mL (≈ 111 µM)	> 50 µg/mL	50 µg/mL (≈ 222 µM)	50 µg/mL (≈ 222 µM)	25 µg/mL (≈ 111 µM)
Cc1ccc2c(c1)CN(c1ccccc1)CO2	> 50 µg/mL	> 50 µg/mL	12.5 µg/mL (≈ 55.5 µM)	50 µg/mL (≈ 222 µM)	50 µg/mL (≈ 222 µM)	25 µg/mL (≈ 111 µM)	> 50 µg/mL	50 µg/mL (≈ 222 µM)	50 µg/mL (≈ 222 µM)	25 µg/mL (≈ 111 µM)
Clc1cc(Cl)c(N2COc3ccc4ccccc4c3C2)c(Cl)c1	> 50 µg/mL	> 50 µg/mL	> 50 µg/mL	> 50 µg/mL	> 50 µg/mL	> 50 µg/mL	> 50 µg/mL	> 50 µg/mL	> 50 µg/mL	50 µg/mL (≈ 137 µM)
Clc1ccc2c(c1)CN(c1ccccc1)CO2	50 µg/mL (≈ 203 µM)	50 µg/mL (≈ 203 µM)	6.25 µg/mL (≈ 25.4 µM)	50 µg/mL (≈ 203 µM)	50 µg/mL (≈ 203 µM)	12.5 µg/mL (≈ 50.9 µM)	> 50 µg/mL	25 µg/mL (≈ 102 µM)	25 µg/mL (≈ 102 µM)	12.5 µg/mL (≈ 50.9 µM)
c1ccc2c3c(ccc2c1)OCN(C1CCCCC1)C3	50 µg/mL (≈ 187 µM)	50 µg/mL (≈ 187 µM)	50 µg/mL (≈ 187 µM)	> 50 µg/mL	> 50 µg/mL	> 50 µg/mL	> 50 µg/mL	> 50 µg/mL	> 50 µg/mL	25 µg/mL (≈ 93.5 µM)
CCCCN1COc2ccc(Cl)cc2C1	> 50 µg/mL	> 50 µg/mL	25 µg/mL (≈ 111 µM)	> 50 µg/mL	> 50 µg/mL	> 50 µg/mL	> 50 µg/mL	> 50 µg/mL	> 50 µg/mL	50 µg/mL (≈ 222 µM)
Clc1ccc(N2COc3ccc4ccccc4c3C2)cc1	> 50 µg/mL	50 µg/mL (≈ 169 µM)	50 µg/mL (≈ 169 µM)	> 50 µg/mL	50 µg/mL (≈ 169 µM)	> 50 µg/mL	50 µg/mL (≈ 169 µM)	> 50 µg/mL	> 50 µg/mL	25 µg/mL (≈ 84.5 µM)
c1ccc(N2COc3c(ccc4ccccc34)C2)cc1	> 50 µg/mL	> 50 µg/mL	> 50 µg/mL	> 50 µg/mL	> 50 µg/mL	> 50 µg/mL	> 50 µg/mL	> 50 µg/mL	> 50 µg/mL	> 50 µg/mL
